pIC50: −log10 of the molar value.
Tests used:
Hepatitis C virus [1] = experiment: Antiviral activity against HCV 2a infected in human Huh7.5 cells assessed inhibition of viral entry after 3 days; assay type: functional, Hepacivirus hominis, genotype 2a, Huh-7
In short: (§1)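 Naive Huh-7.5 cells infected with viral particles carrying a subgenomic HCV RNA with a firefly luciferase reporter, then plated in 96-well format with compounds present. Luciferase activity read after three days of incubation. IC50 calculated; single-point lines give % inhibition at 100 µM.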

Hepatitis C virus [2] = experiment: Antiviral activity against HCV 2a infected in human Huh7.5 cells assessed inhibition of viral replication after 3 days by luciferase assay; assay type: functional, Hepacivirus hominis, genotype 2a, Huh-7
In short: (§2)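 Huh-7.5 cells transfected with an RNA transcript of a replicon carrying a firefly luciferase reporter, then plated in 96-well plates with compounds present. Luciferase activity measured after three days of incubation. IC50 calculated; single-point lines give % inhibition at 100 µM.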

[3] = Selectivity index, IC50 for human Huh7.5 cells to TC50 for inhibition of HCV 2a entry into human Huh7.5 cells; assay type: functional, Huh-7
In short: (§3)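 Index computed as TC50 divided by IC50. TC50 comes from the CellTiter-Blue viability assay in Huh-7.5 cells. IC50 comes from the luciferase-reporter HCV infection (entry) or replicon (replication) assay in Huh-7.5 cells, read after three days.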

[4] = Selectivity index, IC50 for human Huh7.5 cells to TC50 for inhibition of HCV 2a replication in human Huh7.5 cells; assay type: functional, Huh-7; in short: as §3
[5] = Cytotoxicity against human Huh7.5 cells by celltiter-blue viability assay; assay type: cell-based; conditions: Huh-7
In short: (§4)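 Huh-7.5 cells exposed to compounds, and viability estimated by CellTiter-Blue, a resazurin reagent that metabolically active cells reduce to fluorescent resorufin (excitation 579 nm, emission 584 nm). TC50 taken as the 50% cytotoxic concentration; the single-point line reflects testing at 50 µM.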

[6] = Cytotoxicity against human Huh7.5 cells at 50 uM by celltiter-blue viability assay; assay type: cell-based; conditions: huh-7, 50 µM; in short: as §4
Hepatitis C virus [7] = experiment: Antiviral activity against HCV 2a infected in human Huh7.5 cells assessed inhibition of viral replication at 100 uM after 3 days by luciferase assay; assay type: functional, Hepacivirus hominis; conditions: genotype 2a, Huh-7, 72 h; in short: as §2
Hepatitis C virus [8] = experiment: Antiviral activity against HCV 2a infected in human Huh7.5 cells assessed inhibition of viral entry at 100uM after 3 days; assay type: functional, Hepacivirus hominis; conditions: genotype 2a, Huh-7, 72 h; in short: as §1

Structure (SMILES)	TC50 (Hepatitis C virus [1])	TC50 (Hepatitis C virus [2])	Selectivity Index [3]	Selectivity Index [4]	pIC50 [5]	Activity [6]	inhibition at 100 µM (Hepatitis C virus [7])	inhibition at 100 µM (Hepatitis C virus [8])
CCOC(=O)c1c(CS(=O)(=O)c2ccccc2)n(C)c2ccc(CN(C)C)cc12	>50 µM	>50 µM	>2.6	>5	5.00			
CCOC(=O)c1c(CS(=O)(=O)c2ccccc2)n(C)c2ccc(CN3CCCC3)cc12	>50 µM	>50 µM	>10	>16.7	5.52	Non-toxic	80%	95%
CCOC(=O)c1c(CS(=O)(=O)c2ccccc2)n(C)c2ccc(CN3CCN(C)CC3)cc12	>50 µM	>50 µM	>6.3	>12.5	5.40			
CCOC(=O)c1c(CS(=O)(=O)c2ccccc2)n(C)c2ccc(CN3CCOCC3)cc12	>50 µM	>50 µM	>3.6	>12.5	5.40			
CCOC(=O)c1c(CS(=O)(=O)c2ccccc2)n(C)c2ccc(CN3CCCNCC3)cc12	>50 µM	>50 µM	>2.4	>4.2	4.92			
CCOC(=O)c1c(CS(=O)(=O)c2ccccc2)n(C)c2ccc(Cn3ccnc3)cc12	23 µM	18 µM	4.6	1.2	4.82			
CCOC(=O)c1c(C)n(C)c2ccc(CN(C)C)cc12	>50 µM	>50 µM	>6.3	>16.7	5.52			
CCOC(=O)c1c(C)n(C)c2ccc(CN3CCCC3)cc12	>50 µM	>50 µM	>3.8	>10	5.30			
CCOC(=O)c1c(CSc2ccccc2)n(C)c2cc(Br)c(O)c(CN(C)C)c12 [UMIFENOVIR]	12 µM	15 µM	6	15	6.00			
